Data: ChEMBL document CHEMBL3751754, “In vitro efficacy of 2,N-bisarylated 2-ethoxyacetamides against Plasmodium falciparum” (Bioorg Med Chem Lett, 2016)

Columns and labels:
[1] = Bio-transformation in human liver microsomes at 25 uM after 30 mins by LC-MS analysis; format: ADME; conditions: read-out: Drug metabolism
Method in brief: (§1)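 Test compound at 25 µM with pooled human liver microsomes (0.5 mg/mL total protein) in 0.1 M sodium phosphate, pH 7.4. An NADPH-regenerating system was included (1.25 mM NADP+, 3.3 mM glucose-6-phosphate, 3.3 mM MgCl2). Reaction was started with glucose-6-phosphate dehydrogenase (1 unit/mL final). Parent remaining at various time points was measured by LC-MS. Half-life assumed first-order decay; values from one experiment.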

[2] = test system: Plasmodium falciparum; test: Antiplasmodial activity against mefloquine-resistant Plasmodium falciparum D6 assessed as inhibition of [3H]-hypoxanthine uptake after 48 hrs by liquid scintillation counting analysis; format: functional, organism-based
Method in brief: (§2)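 IC50 from inhibition of [3H]hypoxanthine uptake by P. falciparum W2 or D6 parasites. Values come from a single experiment.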

[3] = test system: Plasmodium falciparum; test: Antiplasmodial activity against chloroquine, quinine and pyrimethamine-resistant Plasmodium falciparum W2 assessed as inhibition of [3H]-hypoxanthine uptake after 48 hrs by liquid scintillation counting analysis; format: functional, organism-based; method in brief: as §2
[4] = test system: Plasmodium falciparum; test: Resistant index, ratio of IC50 for chloroquine, quinine and pyrimethamine-resistant Plasmodium falciparum W2 to IC50 for mefloquine-resistant Plasmodium falciparum D6; format: functional
Method in brief: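 Index is W2 IC50 divided by D6 IC50. Each IC50 is from inhibition of [3H]hypoxanthine uptake in a single experiment.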

[5] = Half life in human liver microsomes at 25 uM by LC-MS analysis; format: ADME; method in brief: as §1
[6] = Half life in mouse liver microsomes at 25 uM by LC-MS analysis; format: ADME

`O=C(/C=C/c1cnc2ccccc2c1)c1cc(Cl)ccc1Cl` gave a metabolised at 0.5 h, 25 µM [1] of 100%.
In the case of `O=C(/C=C/c1ccnc2ccccc12)c1ccc(Cl)c(Cl)c1`, the metabolised at 0.5 h, 25 µM [1] is reported as 100%.
With `CCOC(C(=O)Nc1ccc(Cl)cc1Cl)c1cnc2ccccc2c1` (stereo not drawn) the IC50 [2] was 4.5 µM, the IC50 [3] was 2 µM and the “Ratio IC50” value [4] was 0.43. For the same compound, the half-life at 25 µM [5] was > 60 min and the half-life at 25 µM [6] was > 60 min.
In the case of `CCOC(C(=O)Nc1cccc2ncccc12)c1ccc(Cl)c(Cl)c1` (stereo not drawn), the IC50 [2] is reported as > 27 µM and the IC50 [3] is reported as > 27 µM.
In the case of `CCOC(C(=O)Nc1ccc2ncccc2c1)c1ccc(Cl)cc1Cl` (stereo not drawn), the IC50 [2] is reported as 15 µM, the IC50 [3] is reported as 14 µM and the “Ratio IC50” value [4] is reported as 0.92.
With `CCOC(C(=O)Nc1ccnc2ccccc12)c1ccc(Cl)cc1Cl` (stereo not drawn) the IC50 [2] was 14 µM, the IC50 [3] was 15 µM and the “Ratio IC50” value [4] was 1.
For `CCOC(C(=O)Nc1cc(Cl)ccc1Cl)c1ccnc2ccccc12` (stereo not drawn), the IC50 [2] was 14 µM, the IC50 [3] was 15 µM and the “Ratio IC50” value [4] was 1.
For `CCOC(C(=O)Nc1cnc2ccccc2c1)c1ccc(Cl)c(Cl)c1` (stereo not drawn), the IC50 [2] was 13 µM and the IC50 [3] was 5.9 µM.
With `CCOC(C(=O)Nc1ccc(Cl)c(Cl)c1)c1ccnc2ccccc12` (stereo not drawn) the IC50 [2] was 15 µM, the IC50 [3] was 12 µM and the “Ratio IC50” value [4] was 0.8.
For `CCOC(C(=O)Nc1ccnc2ccccc12)c1cc(Cl)ccc1Cl` (stereo not drawn), the IC50 [2] was 12 µM, the IC50 [3] was 14 µM and the “Ratio IC50” value [4] was 1.2.
In the case of `CCOC(C(=O)Nc1cccc2cccnc12)c1ccc(Cl)c(Cl)c1` (stereo not drawn), the IC50 [2] is reported as 20 µM, the IC50 [3] is reported as 16 µM and the “Ratio IC50” value [4] is reported as 0.84.
For `CCOC(C(=O)Nc1cccc2ncccc12)c1ccc(Cl)cc1Cl` (stereo not drawn), the IC50 [2] was > 27 µM and the IC50 [3] was > 27 µM.
With `CCOC(C(=O)Nc1ccc(Cl)c(Cl)c1)c1cnc2ccccc2c1` (stereo not drawn) the IC50 [2] was 18 µM, the IC50 [3] was 13 µM and the “Ratio IC50” value [4] was 0.71.
With `CCOC(C(=O)Nc1ccc2ccccc2n1)c1ccc(Cl)c(Cl)c1` (stereo not drawn) the IC50 [2] was 19 µM, the IC50 [3] was 15 µM and the “Ratio IC50” value [4] was 0.76.
For `CCOC(C(=O)Nc1cccc2cccnc12)c1cc(Cl)ccc1Cl` (stereo not drawn), the IC50 [2] was 14 µM and the IC50 [3] was > 27 µM.
In the case of `CCOC(C(=O)Nc1ccc(Cl)cc1)c1ccc(Cl)cc1` (stereo not drawn), the IC50 [2] is reported as 7.3 µM, the IC50 [3] is reported as 11 µM and the “Ratio IC50” value [4] is reported as 1.5. The metabolised at 0.5 h, 25 µM [1] was 0%.
With `CCOC(C(=O)Nc1ccc2ccccc2n1)c1ccc(Cl)cc1Cl` (stereo not drawn) the IC50 [2] was 15 µM, the IC50 [3] was 14 µM and the “Ratio IC50” value [4] was 0.88.
For `CCOC(C(=O)Nc1cnc2ccccc2c1)c1ccc(Cl)cc1Cl` (stereo not drawn), the IC50 [2] was 9.8 µM, the IC50 [3] was 27 µM and the “Ratio IC50” value [4] was 2.7.
For `CCOC(C(=O)Nc1cc(Cl)ccc1Cl)c1cnc2ccccc2c1` (stereo not drawn), the IC50 [2] was 14 µM, the IC50 [3] was 14 µM and the “Ratio IC50” value [4] was 1.1.
For `CCOC(C(=O)Nc1ccnc2ccccc12)c1ccc(Cl)c(Cl)c1` (stereo not drawn), the IC50 [2] was 3.2 µM, the IC50 [3] was 1.7 µM and the “Ratio IC50” value [4] was 0.53. For the same compound, the half-life at 25 µM [5] was 27 min and the half-life at 25 µM [6] was 30 min.
With `CCOC(C(=O)Nc1cccc2ncccc12)c1cc(Cl)ccc1Cl` (stereo not drawn) the IC50 [2] was 11 µM, the IC50 [3] was 15 µM and the “Ratio IC50” value [4] was 1.4.
Compound `CCOC(C(=O)Nc1ccc2ncccc2c1)c1ccc(Cl)c(Cl)c1` (stereo not drawn) has an IC50 [2] of 7.7 µM and an IC50 [3] of 9.1 µM.
In the case of `CCOC(C(=O)Nc1ccc2ncccc2c1)c1cc(Cl)ccc1Cl` (stereo not drawn), the IC50 [2] is reported as > 17 µM and the IC50 [3] is reported as > 17 µM.
For `CCOC(C(=O)Nc1cccc2cccnc12)c1ccc(Cl)cc1Cl` (stereo not drawn), the IC50 [2] was > 27 µM and the IC50 [3] was > 27 µM.
For `CCOC(C(=O)Nc1ccc2ccccc2n1)c1cc(Cl)ccc1Cl` (stereo not drawn), the IC50 [2] was 19 µM and the IC50 [3] was > 27 µM.
With `CCOC(C(=O)Nc1ccc(Cl)cc1Cl)c1ccnc2ccccc12` (stereo not drawn) the IC50 [2] was 6.9 µM, the IC50 [3] was 1.8 µM and the “Ratio IC50” value [4] was 0.26. The half-life at 25 µM [5] was > 60 min and the half-life at 25 µM [6] was > 60 min.
For `CCOC(C(=O)Nc1cnc2ccccc2c1)c1cc(Cl)ccc1Cl` (stereo not drawn), the IC50 [2] was 6.7 µM, the IC50 [3] was 9.6 µM and the “Ratio IC50” value [4] was 1.4. For the same compound, the half-life at 25 µM [5] was 27 min and the half-life at 25 µM [6] was 9 min.
Compound `O=C(/C=C/c1ccnc2ccccc12)c1cc(Cl)ccc1Cl` has a metabolised at 0.5 h, 25 µM [1] of 100%.
In the case of `O=C(/C=C/c1ccc(Cl)cc1)c1ccc(Cl)cc1` [4',4-DICHLOROCHALCONE], the IC50 [2] is reported as 2.6 µM, the IC50 [3] is reported as 5.3 µM and the “Ratio IC50” value [4] is reported as 2. For the same compound, the metabolised at 0.5 h, 25 µM [1] was 85%.
